Assay outcomes from PubChem.
Sampled rows, rich in hits. Any-hit rate of the full collection: about 2.9%.
PGC1a acetyl inh: inhibitors of PGC1a acetylation signal, primary screen, cell-based, U2OS, AlphaScreen, inhibitor mode. AlphaScreen anti-acetyl-lysine; with virally co-expressed GCN5 acetyltransferase. inhibition, % at 15.6 µM. actives 0.17% (n = 350,000);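 active = every replicate shows inhibition of at least 40%; inconclusive = mean inhibition at least 40% but some replicate below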;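 also: 0% = neutral control wells and 100% = positive control wells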
C2C12 statin: suppressors of statin myotoxicity in C2C12 myotubes, primary screen, cell-based, single point, plate reader. C2C12 myotubes + simvastatin, ATP luminescence, 48 h; scaled: DMSO 0, geranylgeraniol control 100. rescue of ATP level, % at 7.49 µM. actives 0.78% (n = 330,000);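 active = mean ATP rescue above about 67%, or every replicate alone reaching that limit, limit read from the data, passing the limit was not always enough; inconclusive = no clear call, values can overlap the other calls; inactive = mean under the limit and some replicate under it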;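 also: myotubes were challenged with 10 µM simvastatin during compound exposure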
S100A4 inh HTS: inhibitors of S100A4-myosin IIA peptide binding, primary screen, biochemical, fluorescence polarization, TAMRA-MyoIIA peptide; actives 0.14% (n = 360,000); inhibition, % at 10.7 µM;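 active = mean inhibition of at least 70% across replicates, with every replicate also reaching that level; inconclusive = mean inhibition reaches 70% but some replicates fall short; inactive = mean inhibition below 70%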
Target sequence (P26447 whole entry, looked up): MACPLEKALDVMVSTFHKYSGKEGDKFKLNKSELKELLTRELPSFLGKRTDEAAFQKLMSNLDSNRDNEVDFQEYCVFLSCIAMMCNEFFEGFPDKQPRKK
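Compound dosing: one dose per compound; test system: human S100A4 monomer with TAMRA-labelled myosin IIA peptide; probe or stimulus: TAMRA-labelled myosin IIA heavy-chain peptide probe, 5 nM; medium: HEPES buffer with Ca2+, pH 7.2; schedule: 5 min incubation before reading; benchmarks: neutral control DMSO, positive control TFP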
DENV2 CPE rescue: inhibitors of DENV2 cytopathic effect, primary screen, cell-based, plate reader, single concentration | CPE inhibition, % at 9.99 µM | DENV2-infected cells, cytopathic effect rescue | actives 1.7% (n = 350,000); in the data active = CPE inhibition above about 20%, passing the limit was not always enough; inconclusive = no clear call, values can overlap the other calls; tested in BHK-21 cells;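 also: 0% = median of neutral control wells and 100% = median of positive control wells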
SIRT5 inh: SIRT5 desuccinylase inhibitors, primary screen, biochemical, fluorescence imaging, single point, set 5; NAD-dependent protein deacylase sirtuin-5, mitochondrial (Homo sapiens), Q9NXA8; Purified SirT5, succinyl-peptide AMC, trypsin-coupled fluorescence; inhibition, % at 15 µM; actives 1.1% (n = 330,000); AID 652115, 2013; in the data active = inhibition above about 15%; inconclusive = no clear call, values can overlap the other calls
Target sequence (Q9NXA8 whole entry, looked up): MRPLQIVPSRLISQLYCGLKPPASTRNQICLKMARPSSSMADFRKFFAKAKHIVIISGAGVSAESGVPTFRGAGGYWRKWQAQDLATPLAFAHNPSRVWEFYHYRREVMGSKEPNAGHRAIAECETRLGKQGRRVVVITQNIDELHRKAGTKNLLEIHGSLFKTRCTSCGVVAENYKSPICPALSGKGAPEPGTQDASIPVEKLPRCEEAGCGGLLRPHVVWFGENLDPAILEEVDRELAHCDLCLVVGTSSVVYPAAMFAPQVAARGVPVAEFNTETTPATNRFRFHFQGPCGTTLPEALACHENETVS
* = called active by the depositor; ? = inconclusive; . = no result shown; ! = a repeat was not active.

SMILES	PGC1a acetyl inh	C2C12 statin	S100A4 inh HTS	DENV2 CPE rescue	SIRT5 inh
C[C@@H]1CN([C@@H](C)CO)S(=O)(=O)c2ccc(-c3cccc(C#N)c3)cc2O[C@@H]1CN(C)C(=O)c1ccc(F)cc1	3	-4	131*!	-5	3
O=C(CSc1nc2ccsc2c(=O)n1CC1CCC(C(=O)O)CC1)c1ccc(Cl)cc1 (centres undefined)	.	.	-3	2	16*
O=C(Nc1cccc(F)c1)N1CCCCN2[C@H](CO)[C@H](c3ccc(C#CC4CC4)cc3)[C@H]2C1	-33	.	10	9	3
Cc1ccc(S(=O)(=O)N(C)C[C@@H]2OCCCC[C@@H](C)Oc3ccc(NS(=O)(=O)c4ccc(F)cc4)cc3C(=O)N([C@@H](C)CO)C[C@H]2C)cc1	-8	17	-8	9	20*
CCS(=O)(=O)N[C@H]1CC[C@H](CC(=O)NCc2ccc(Cl)cc2)O[C@H]1CO	-7	2	-18	-3	-2
COc1cccc(S(=O)(=O)N(C)C[C@H]2Oc3cc(C4=CCCC4)ccc3S(=O)(=O)N([C@@H](C)CO)C[C@@H]2C)c1	-13	-76	3	19	21*
CCCNC(=O)N1C[C@H](C)[C@@H](OC)CN(C)C(=O)c2ccc(NC(=O)C3CCC3)cc2OC[C@H]1C	5	10	-26	12	-5
C[C@@H]1CN([C@H](C)CO)C(=O)c2cc(C#CC3(O)CCCC3)cnc2O[C@@H]1CN(C)Cc1cccnc1	4	.	6	25*	1
Cc1ccc(S(=O)(=O)N(C)CC(=O)N2CCN(Cc3ccc4c(c3)OCO4)CC2)cc1	.	16	0	6	30*
C[C@@H]1CN([C@H](C)CO)C(=O)c2cc(NC(=O)CCC(F)(F)F)ccc2O[C@@H](C)CCCCO[C@H]1CN(C)Cc1ccc(Cl)c(Cl)c1	23	.	4	71*	1
C[C@H](CO)N1C[C@H](C)[C@@H](CN(C)Cc2ccc(C(=O)O)cc2)Oc2ccc(NC(=O)c3ccncc3)cc2C1=O	5	-13	3	4	-2
O=C(NCC1CCCO1)C1CCN(S(=O)(=O)N2CCCC2)CC1 (centres undefined)	.	2	.	.	.
CC(C)NC(=O)N(C)C[C@@H]1Oc2c(NS(=O)(=O)c3cn(C)cn3)cccc2C(=O)N([C@H](C)CO)C[C@H]1C	0	.	49	1	-3
Cc1ccc(S(=O)(=O)N[C@@H]2CC[C@@H](CCNC(=O)Cc3ccccn3)O[C@H]2CO)cc1	5	-4	-5	-1	-1
O=C(OCc1ccccc1)N1CCC2CC1c1cc(Cl)ccc12 (centres undefined)	8	-1	3	-6	3
C[C@H](CO)N1C[C@H](C)[C@H](CN(C)Cc2ccc(C(F)(F)F)cc2)Oc2c(NC(=O)c3ccc(-c4nccs4)cc3)cccc2C1=O	-11	-39	5	3	16*
CNC[C@@H]1Oc2ncc(-c3ccc(C)cc3)cc2C(=O)N([C@H](C)CO)C[C@@H]1C	2	0	-3	0	1
CC(C)NC(=O)NCC[C@@H]1CC[C@@H](NS(=O)(=O)c2ccc(-c3ccccc3)cc2)[C@H](CO)O1	-3	3	-7	6	2
COc1cc([C@H]2Oc3c(OC)cc(CCCO[C@@H]4O[C@H](CO)[C@@H](O)[C@H](O)[C@H]4O)cc3[C@@H]2CO)ccc1O	-2	-11	4	-11	25*
O=C(C1CCCCC1)N1CC2(C1)[C@@H](c1ccccc1)[C@@H](CO)N2Cc1ccccc1F	-3	.	6	32*	-2
CCCCNC(=O)CNC(=S)N(CCCN1CCOCC1)Cc1cccs1	.	.	-4	44*	-3
COc1cccc(NC(=O)N2CC(=O)N3[C@H](CO)[C@H](c4ccc(C#CCC5CCCC5)cc4)[C@@H]3C2)c1	0	.	-5	6	24*
O=C(C[C@H]1CC[C@@H]2[C@H](COC[C@H](O)CN2Cc2ccccc2F)O1)N[C@H]1CCN(Cc2ccccc2)C1	4	1	-32	6	-5
CCCSc1nnc(CN2CCOCC2)n1C	2	111*	.	.	.
C[C@H]1CCCCO[C@H](CN(C)S(=O)(=O)c2ccccc2)[C@@H](C)CN([C@@H](C)CO)C(=O)c2cc(NS(=O)(=O)c3ccc(F)cc3)ccc2O1	-3	.	-7	7	0
SMILES	PGC1a acetyl inh	C2C12 statin	S100A4 inh HTS	DENV2 CPE rescue	SIRT5 inh
CCCN(C)C[C@@H]1Oc2cc(-c3ccccc3OC)ccc2S(=O)(=O)N([C@@H](C)CO)C[C@@H]1C	-10	-11	2	1	-15
CC(C)CC#Cc1ccc2c(c1)O[C@H](CN(C)C(=O)CC1CC1)[C@H](C)CN([C@@H](C)CO)S2(=O)=O	-1	-15	11	8	18*
CC(C)(C)OC(=O)C[C@@H]1C/C=C\C[C@@H](CC(=O)N[C@@H](CO)Cc2ccccc2)C(=O)NC[C@@H](c2ccccc2)OC1=O	.	10	-1	11	.
C[C@H]1CN([C@@H](C)CO)C(=O)Cc2cc(NC(=O)Cc3cn(C)c4ccccc34)ccc2O[C@@H]1CN(C)C	-5	4	-28	?	5
Cc1noc(C)c1NC(=O)Nc1ccc2c(c1)CC(=O)N([C@@H](C)CO)C[C@H](C)[C@@H](CN(C)C(=O)Nc1ccccc1)O2	1	-13	9	83*	1
CCc1cc2c(=O)[nH]c(COC)nc2s1	.	.	-1	46*	-1
C[C@@H]1CN([C@@H](C)CO)C(=O)c2cccc(NC(=O)c3ccncc3)c2O[C@@H]1CN(C)S(=O)(=O)c1cccs1	-1	3	7	-5	5
CNC(=O)C[C@H]1CC[C@@H]2[C@@H](COc3ccc(NS(=O)(=O)c4cccc(F)c4)cc3C(=O)N2C)O1	3	6	-29	4	-7
O=C(O)C[C@H]1C[C@@H]2c3cc(NC(=O)Cc4ccncc4)ccc3O[C@@H]2[C@@H](CO)O1	-3	-2	-4	90*	2
CCN1[C@@H]2c3ccc(C4=CCCCC4)c(=O)n3C[C@H]1[C@H](CO)[C@H]2C(=O)NC1Cc2ccccc2C1	.	.	3	13	-11
C[C@H](CO)N1C[C@H](C)[C@H](CN(C)C(=O)Nc2ccc(C(F)(F)F)cc2)OCCCC[C@H](C)Oc2ccc(NS(=O)(=O)c3ccccc3)cc2C1=O	10	.	1	41*	0
C[C@H](CO)N1C[C@H](C)[C@H](CN(C)C(=O)CCC(F)(F)F)OCCCC[C@H](C)Oc2ccc(NS(=O)(=O)c3ccc(Cl)cc3)cc2C1=O	8	.	4	-8	17*
Cc1cccc(S(=O)(=O)N(C)C[C@H]2OCc3ccccc3-c3ccccc3C(=O)N([C@@H](C)CO)C[C@@H]2C)c1	-8	9	1	10	0
Cc1noc(C)c1S(=O)(=O)Nc1ccc2c(c1)CC(=O)N([C@H](C)CO)C[C@@H](C)[C@H](CN(C)S(=O)(=O)c1cn(C)cn1)O2	1	-12	-5	4	-1
Brc1ccc(-c2ccccc2)cc1	2	9	0	62*	.
CN1CCN(C(=O)C[C@@H]2CC[C@@H]3[C@H](COC[C@H](O)CN3CC3CC3)O2)CC1	4	1	-3	0	0
O=C(Nc1ccccc1F)N1CC(=O)N2[C@H](CO)[C@@H](c3ccc(C#CC4CCCC4)cc3)[C@@H]2C1	6	.	-11	-3	15
C[C@@H]1CN([C@@H](C)CO)S(=O)(=O)c2ccc(C#Cc3ccccc3)cc2O[C@H]1CN(C)S(=O)(=O)c1cn(C)cn1	-3	0	0	-18	-4
C[C@@H]1CCCCO[C@H](CN(C)C(=O)Nc2ccccc2)[C@H](C)CN([C@@H](C)CO)C(=O)c2cc(NS(=O)(=O)c3cccs3)ccc2O1	3	.	-5	-6	-3
CC(C)CC#Cc1cnc2c(c1)C(=O)N([C@H](C)CO)C[C@H](C)[C@H](CN(C)Cc1ccccc1)O2	2	.	3	23*	-1
COc1ccc(NC(=O)Nc2ccc3c(c2)[C@H]2C[C@@H](CC(=O)NCc4ccncc4)O[C@@H](CO)[C@H]2O3)cc1	20	.	0	-7	-1
